An excerpt weighted towards active compounds, which were near 2% of everything screened.
NSD2 inh: NSD2 (human) methyltransferase inhibition. AID 743445. NSD2 peptide methylation, AlphaScreen, 120 min. inhibition, % at 12.5 µM. actives 0.54% (n = 310,000); in the data active means inhibition above about 50%
SR-BI DiI inh: mouse SR-BI HDL lipid transfer inhibition. Q61009. inhibition, % at 12.5 µM. ldlA[mSR-BI] CHO cells, DiI-HDL uptake fluorescence, 3 h. actives 0.96% (n = 320,000);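 active means mean replicate inhibition of at least 70% and a set share of replicates each scoring 70 or more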;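 further: 0% = median of neutral control wells and 100% = median of positive control wells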
ARNT-TACC3 inh: disrupts binding between human ARNT and TACC3; AlphaScreen His-ARNT PAS-B/GST-TACC3 binding, luminescence; TACC3 fragment carries E629A point mutation; inhibition, % at 9.99 µM; actives 0.66% (n = 390,000); AID 623870;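 active means mean inhibition of replicates at least 50% and at least half of replicates each reaching 50%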;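 further: 0% = complete ARNT plus TACC3 wells and 100% = ARNT alone without TACC3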
sPLA2-III inh: Blocks human group III sPLA2 activity; actives 0.56% (n = 370,000); AID 743126; Q9NZ20; inhibition, % at 12.2 µM; QFRET BODIPY PC-A2 liposome hydrolysis, fluorescence;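 active means inhibition above mean plus 3 SD of compounds lying within the high and low control bounds, cut at about 19% in these data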;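 further: 0% = median of test compound wells and 100% = no enzyme DMSO wells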
XiGFP reactiv: activators of X-chromosome reactivation in mouse fibroblasts. AID 743238. actives 0.055% (n = 360,000). XiGFP mouse fibroblasts, % GFP-positive cells imaging, 3 d; cells co-treated with 5-aza-dC sensitizer; scaled so ellipticine positive control = 100%. activation, % at 7.58 µM;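 active means mean normalized replicate activation at least 10% and every replicate at or above 10%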;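 further: 0% = median of on-plate neutral control wells and 100% = ellipticine 6 µM median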
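System: 68-5-11 XiGFP fibroblast line; Timing: 3 days compound exposure; Compound dosing: one concentration, pinned; Benchmarks: positive control ellipticine, 6 µM final; Buffer or medium: DMEM containing 5-aza-dC.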
SR-BI uptake up: SR-BI HDL lipid transfer activation; actives 0.096% (n = 320,000); activation, % at 12.5 µM; CHO ldlA[mSR-BI] cells, DiI-HDL uptake fluorescence, 3 h; 100 = double the neutral-control signal;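 active means mean replicate activation of at least 60% and every replicate at or above 60%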;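 further: 0% = median plate neutral-control signal and 100% = twice that signal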
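Test system: SR-BI-overexpressing, LDLR-lacking CHO cells. Measured by: DiI fluorescence, bottom read. Medium: Ham's F12 with 0.5% BSA, HEPES 25 mM, pH 7.4. Timing: 3 h uptake period with compound, 37 °C.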
AlphaScreen ctr: counter-screen for ARNT/TACC3 inhibitors: AlphaScreen artifacts; His-ARNT PASB-GST AlphaScreen artifact counter-screen, luminescence; shares compounds with ARNT-TACC3 inh; AC50, µM (series often up to 68 µM), for inactives: at the top dose activity change, negative = signal decrease; actives 50% (n = 1,200);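 active means every separate test run was called active for a drop in luminescence, with AC50 within twice the top valid dose, actives reach about 71 µM in these data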
* = called active by the depositor; [ ] = remark or other dose.

Screening CN(C)C(=O)c1ccc(Nc2nnc(-c3ccc(O)cc3)c3ccccc23)cc1 returned NSD2 inh -1.6, SR-BI DiI inh 8.7, ARNT-TACC3 inh 26.1, sPLA2-III inh -7.6, XiGFP reactiv 0.1 and SR-BI uptake up -8.7.
For CC(C(=O)OCC(=O)c1ccc(F)cc1)N1C(=O)C2C3C=CC(C3)C2C1=O (configuration not stated) the results were NSD2 inh -0.4, ARNT-TACC3 inh -3.0, sPLA2-III inh -4.3 and XiGFP reactiv 0.5.
O=C(Nc1ncc2ccccc2n1)c1cc(-c2ccccc2)on1 was read as AlphaScreen ctr 5.8%[38 µM].
Screening Cc1nn(-c2ccccc2)c(C)c1/C=N/n1cnnc1 returned NSD2 inh -0.6, SR-BI DiI inh -30.3, ARNT-TACC3 inh -10.6, sPLA2-III inh 4.4, XiGFP reactiv 0.4 and SR-BI uptake up 30.3.
For O=C1C=C(O)c2cccc(O)c2C1=O the results were SR-BI DiI inh -1.9, ARNT-TACC3 inh 51.5*, sPLA2-III inh 0.8, SR-BI uptake up 1.9 and AlphaScreen ctr -8.4%.
`CC=Cc1ccc2n(c1=O)C[C@H]1[C@H](CO)[C@@H](C(=O)NC3CCC3)[C@@H]2N1S(=O)(=O)c1cn(C)cn1` (mixture of isomers) gave ARNT-TACC3 inh active, XiGFP reactiv 0.3 and AlphaScreen ctr -1.6%[38 µM].
For Cc1c(NC(=O)c2cc(-c3ccc(O)cc3)on2)c(=O)n(-c2ccccc2)n1C the results were NSD2 inh -2.3, SR-BI DiI inh -23.1, ARNT-TACC3 inh -6.8, sPLA2-III inh 2.5, XiGFP reactiv -0.2 and SR-BI uptake up 23.1.
Screening COc1ccc(/C=C2\SC(N)=NC2=O)cc1Br returned NSD2 inh -0.3, SR-BI DiI inh 24.7, ARNT-TACC3 inh 1.8, sPLA2-III inh -0.3, XiGFP reactiv 0.0 and SR-BI uptake up -24.7.
`O=C1O[C@H](c2ccccc2)[C@H](c2ccccc2)N2[C@H]1[C@@H](C(=O)O)[C@]1(C(=O)Nc3ccccc31)[C@H]2c1ccc(O)cc1` gave ARNT-TACC3 inh 10.6.
CCOc1ccc(Nc2nc(N)nc(CN(C)C3CCCCC3)n2)cc1 was read as NSD2 inh 3.6, SR-BI DiI inh -15.9, ARNT-TACC3 inh 62.6*, sPLA2-III inh -1.5, XiGFP reactiv 0.2, SR-BI uptake up 15.9 and AlphaScreen ctr -10.5%.
For CC(C)NC(=O)N(C)C[C@H]1OCCCC[C@H](C)Oc2ccc(NC(=O)Nc3ccccc3)cc2C(=O)N([C@H](C)CO)C[C@@H]1C the results were ARNT-TACC3 inh 108.0*, XiGFP reactiv -0.1 and AlphaScreen ctr -6.8%[42 µM].
Screening COc1ccc(N(C(C)=O)c2nc3ccccc3[nH]2)cc1 returned NSD2 inh 0.9, SR-BI DiI inh 5.7, ARNT-TACC3 inh 52.6*, sPLA2-III inh 5.3, XiGFP reactiv 0.0, SR-BI uptake up -5.7 and AlphaScreen ctr -8.5%.
O=C(c1cc(-c2ccccc2)on1)N1CCC(CO)CC1 was read as AlphaScreen ctr -2.5%[38 µM].
COc1ccc([Si](C)(C)[C@@H]2[C@@H](CCO)O[C@]3(C(=O)N4c5c(cc(OC)cc53)C(C)=CC4(C)C)[C@H]2C)cc1 was read as ARNT-TACC3 inh 52.1* and AlphaScreen ctr 9.01µM*.
For COCc1ccccc1C1=CC(=O)C[C@H](c2ccc(F)cc2)C1 the results were SR-BI DiI inh 2.9, ARNT-TACC3 inh 2.1, sPLA2-III inh -0.8, XiGFP reactiv 0.0 and SR-BI uptake up -2.9.
`CSCC(CO)NS(=O)(=O)c1ccc(C)cc1` (configuration not stated) gave NSD2 inh -5.5, SR-BI DiI inh -17.7, ARNT-TACC3 inh -3.9, sPLA2-III inh 3.3, XiGFP reactiv 0.3 and SR-BI uptake up 17.7.
COc1ccc(S(=O)(=O)Nc2ccc(O)c(Sc3ncn[nH]3)c2)cc1 was read as SR-BI DiI inh -9.3, ARNT-TACC3 inh 18.3, sPLA2-III inh -44.3 and SR-BI uptake up 9.3.
COCCNC(=O)CSc1nc2ccccc2c(=O)n1CCC(=O)NCCc1ccc(OC)c(OC)c1 was read as NSD2 inh -3.6, SR-BI DiI inh 12.0, ARNT-TACC3 inh 4.7, sPLA2-III inh 9.5, XiGFP reactiv 0.0 and SR-BI uptake up -12.0.
`Cc1cnc(C=NNC(N)=S)c2cccc(N)c12` gave NSD2 inh 36.6, SR-BI DiI inh 3.2, ARNT-TACC3 inh 19.3, sPLA2-III inh -2.7, XiGFP reactiv 0.0 and SR-BI uptake up -3.2.
O=C(Nc1nc(-c2ccccn2)cs1)c1cc(Cl)ccc1[N+](=O)[O-] was read as NSD2 inh 2.7, SR-BI DiI inh 47.6, ARNT-TACC3 inh 57.9*, sPLA2-III inh 9.4, XiGFP reactiv 0.2, SR-BI uptake up -47.6 and AlphaScreen ctr 18.5µM*.
Screening Cc1cc(=O)n(-c2ccc(O)cc2)[nH]1 returned NSD2 inh 6.6, SR-BI DiI inh -21.4, ARNT-TACC3 inh 14.7*, sPLA2-III inh -3.8, SR-BI uptake up 21.4 and AlphaScreen ctr -9.8%.
For Cc1nn(-c2ccc(N3CCCCC3)nn2)c(C)c1CCC(=O)Nc1ccccc1F the results were NSD2 inh -7.6, SR-BI DiI inh 67.1, ARNT-TACC3 inh 6.2, sPLA2-III inh -0.9, XiGFP reactiv 0.1 and SR-BI uptake up -67.1.
Screening COc1ccccc1-c1nc(SCC(=O)Nc2ccccc2)n[nH]1 returned NSD2 inh -1.1, SR-BI DiI inh 9.5, ARNT-TACC3 inh -8.3, sPLA2-III inh 0.0, XiGFP reactiv 0.0 and SR-BI uptake up -9.5.
Screening CS(=O)(=O)N1CCN(C(=O)Cc2cccs2)CC1 returned NSD2 inh 4.7, SR-BI DiI inh 2.7, ARNT-TACC3 inh 7.0, sPLA2-III inh 2.3 and SR-BI uptake up -2.7.
For CC(C)NC(=O)Nc1ccc2c(c1)C(=O)N([C@H](C)CO)C[C@H](C)[C@@H](CN(C)C(=O)Cc1ccccc1)OCCCC[C@H](C)O2 the results were ARNT-TACC3 inh 96.7*, XiGFP reactiv 0.4 and AlphaScreen ctr -7.4%[38 µM].
`O=C(N[C@@H]1CC[C@@H](CCn2cc(-c3ccccn3)nn2)O[C@@H]1CO)c1ccncc1` gave ARNT-TACC3 inh 77.0*, XiGFP reactiv 0.5 and AlphaScreen ctr 38.1µM*.
Oc1cccc2c(-c3nn[nH]n3)ccnc12 was read as SR-BI DiI inh -8.4, ARNT-TACC3 inh 67.9*, sPLA2-III inh -3.5, XiGFP reactiv 0.0, SR-BI uptake up 8.4 and AlphaScreen ctr 10µM*.
Screening C[C@H]1CN([C@@H](C)CO)S(=O)(=O)c2ccc(Br)cc2O[C@@H]1CN(C)S(C)(=O)=O returned ARNT-TACC3 inh -5.2 and XiGFP reactiv -0.1.

Screening results from PubChem.
